In ChEMBL document CHEMBL4396885, “Thioether-based 2-aminobenzamide derivatives: Novel HDAC inhibitors with potent in vitro and in vivo antitumor activity” (Eur J Med Chem, 2019):

Experiments:
[1] = tested on: HCT-116; assay: Antiproliferative activity against human HCT116 cells assessed as decrease in cell viability after 72 hrs by CCK-8 assay; assay type: functional, cell-based; conditions: HCT-116, 72 h
Summary of the method: (§1)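 Cells grown to 70–85% confluence (A375, A549, HCT116 in RPMI1640; HeLa, SMMC7721 in DMEM; 10% FBS, 37 °C, 5% CO2), seeded 4000/well, dosed after 12 h across a concentration range, incubated 72 h, then CCK-8 for 1 h; absorbance at 450 nm. IC50 as mean ± SD of three separate experiments.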

[2] = molecular target: Histone deacetylase 3/NCoR1 (Homo sapiens, UniProt O15379); assay: Inhibition of recombinant human HDAC3/NCOR1 assessed as decrease in deacetylation of FLUOR DE LYS SIRT1 substrate preincubated for 10 mins followed by substrate addition and measured after 30 mins by fluorescence based assay; assay type: protein-complex assay
Chain of Histone deacetylase 3/NCoR1 (O15379 whole entry): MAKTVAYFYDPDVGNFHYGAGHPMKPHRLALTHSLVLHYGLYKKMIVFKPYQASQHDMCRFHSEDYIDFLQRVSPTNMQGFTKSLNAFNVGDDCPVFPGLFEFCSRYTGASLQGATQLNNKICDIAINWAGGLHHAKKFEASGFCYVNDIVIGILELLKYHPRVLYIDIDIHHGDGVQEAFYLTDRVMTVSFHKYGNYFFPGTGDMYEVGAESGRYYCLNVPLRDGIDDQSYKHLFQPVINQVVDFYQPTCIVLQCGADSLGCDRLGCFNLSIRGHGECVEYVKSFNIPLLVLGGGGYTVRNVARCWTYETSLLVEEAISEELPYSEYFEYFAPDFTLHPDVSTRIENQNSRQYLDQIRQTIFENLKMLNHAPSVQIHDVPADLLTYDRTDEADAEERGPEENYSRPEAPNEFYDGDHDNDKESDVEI
Chain of Histone deacetylase 3/NCoR1 (O75376 whole entry, further chain): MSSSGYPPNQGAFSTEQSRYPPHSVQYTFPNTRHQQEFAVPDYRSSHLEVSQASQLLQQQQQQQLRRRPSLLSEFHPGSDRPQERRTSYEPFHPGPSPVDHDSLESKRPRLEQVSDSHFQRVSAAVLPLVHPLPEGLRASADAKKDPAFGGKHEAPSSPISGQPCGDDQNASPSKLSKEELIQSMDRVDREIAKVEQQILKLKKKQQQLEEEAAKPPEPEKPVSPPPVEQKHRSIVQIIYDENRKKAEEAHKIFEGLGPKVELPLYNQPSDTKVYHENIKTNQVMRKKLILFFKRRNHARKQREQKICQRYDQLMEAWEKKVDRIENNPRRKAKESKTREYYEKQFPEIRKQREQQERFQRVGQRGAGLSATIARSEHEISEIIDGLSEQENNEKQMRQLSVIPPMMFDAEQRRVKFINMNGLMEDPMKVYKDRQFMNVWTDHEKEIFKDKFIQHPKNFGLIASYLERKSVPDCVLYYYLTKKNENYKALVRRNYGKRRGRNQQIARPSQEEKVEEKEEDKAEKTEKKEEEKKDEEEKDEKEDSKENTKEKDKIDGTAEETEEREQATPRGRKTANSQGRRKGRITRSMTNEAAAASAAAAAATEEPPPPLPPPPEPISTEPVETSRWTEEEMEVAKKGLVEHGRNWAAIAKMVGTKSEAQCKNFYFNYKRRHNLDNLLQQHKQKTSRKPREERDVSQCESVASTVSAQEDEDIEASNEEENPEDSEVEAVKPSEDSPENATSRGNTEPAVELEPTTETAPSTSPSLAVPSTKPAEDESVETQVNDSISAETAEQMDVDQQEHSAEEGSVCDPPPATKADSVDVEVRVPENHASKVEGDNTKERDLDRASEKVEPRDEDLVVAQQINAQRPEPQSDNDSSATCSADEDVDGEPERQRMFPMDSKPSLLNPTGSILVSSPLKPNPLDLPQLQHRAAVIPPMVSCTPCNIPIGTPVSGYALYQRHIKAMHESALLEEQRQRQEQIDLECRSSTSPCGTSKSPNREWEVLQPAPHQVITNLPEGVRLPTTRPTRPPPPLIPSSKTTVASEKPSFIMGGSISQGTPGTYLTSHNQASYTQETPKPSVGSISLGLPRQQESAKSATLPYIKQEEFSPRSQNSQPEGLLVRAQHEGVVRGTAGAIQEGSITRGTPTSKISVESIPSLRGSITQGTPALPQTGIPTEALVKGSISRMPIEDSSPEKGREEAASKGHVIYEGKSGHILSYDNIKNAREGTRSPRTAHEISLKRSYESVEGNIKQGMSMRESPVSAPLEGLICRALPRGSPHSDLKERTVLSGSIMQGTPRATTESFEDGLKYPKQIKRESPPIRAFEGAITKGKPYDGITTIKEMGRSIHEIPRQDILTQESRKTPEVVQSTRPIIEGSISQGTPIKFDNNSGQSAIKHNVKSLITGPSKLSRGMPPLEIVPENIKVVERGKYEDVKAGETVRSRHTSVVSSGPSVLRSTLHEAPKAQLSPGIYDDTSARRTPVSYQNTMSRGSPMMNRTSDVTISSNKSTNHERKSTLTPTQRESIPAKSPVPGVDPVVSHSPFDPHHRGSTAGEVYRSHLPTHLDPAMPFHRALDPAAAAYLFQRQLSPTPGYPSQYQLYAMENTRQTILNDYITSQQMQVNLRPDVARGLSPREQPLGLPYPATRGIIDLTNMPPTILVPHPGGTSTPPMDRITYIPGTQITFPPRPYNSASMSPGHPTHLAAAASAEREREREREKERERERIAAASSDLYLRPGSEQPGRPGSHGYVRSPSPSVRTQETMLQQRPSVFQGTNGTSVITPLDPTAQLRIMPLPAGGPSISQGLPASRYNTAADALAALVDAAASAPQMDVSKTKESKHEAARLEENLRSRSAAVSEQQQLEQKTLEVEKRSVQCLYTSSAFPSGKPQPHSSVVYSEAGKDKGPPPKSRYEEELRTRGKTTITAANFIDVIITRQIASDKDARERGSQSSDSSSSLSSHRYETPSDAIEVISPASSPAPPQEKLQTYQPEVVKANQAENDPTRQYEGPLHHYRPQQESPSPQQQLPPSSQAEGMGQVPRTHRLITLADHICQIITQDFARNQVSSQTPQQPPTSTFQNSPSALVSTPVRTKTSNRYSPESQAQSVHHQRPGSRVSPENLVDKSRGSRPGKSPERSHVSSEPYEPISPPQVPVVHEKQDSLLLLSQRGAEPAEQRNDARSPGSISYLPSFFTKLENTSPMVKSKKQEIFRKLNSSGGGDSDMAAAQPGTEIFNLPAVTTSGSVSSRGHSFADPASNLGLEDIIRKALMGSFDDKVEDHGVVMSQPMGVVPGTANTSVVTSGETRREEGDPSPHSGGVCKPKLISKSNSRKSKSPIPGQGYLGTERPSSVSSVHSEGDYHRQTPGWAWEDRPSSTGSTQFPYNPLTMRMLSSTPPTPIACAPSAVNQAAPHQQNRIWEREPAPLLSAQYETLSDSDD

[3] = molecular target: Histone deacetylase 1 (Homo sapiens, UniProt Q13547); assay: Inhibition of recombinant human His tagged HDAC1 expressed in baculovirus infected insect cells assessed as decrease in deacetylation of FLUOR DE LYS Green substrate preincubated for 10 mins followed by substrate addition and measured after 30 mins by fluorescence based assay
Chain of Histone deacetylase 1 (Q13547 whole entry): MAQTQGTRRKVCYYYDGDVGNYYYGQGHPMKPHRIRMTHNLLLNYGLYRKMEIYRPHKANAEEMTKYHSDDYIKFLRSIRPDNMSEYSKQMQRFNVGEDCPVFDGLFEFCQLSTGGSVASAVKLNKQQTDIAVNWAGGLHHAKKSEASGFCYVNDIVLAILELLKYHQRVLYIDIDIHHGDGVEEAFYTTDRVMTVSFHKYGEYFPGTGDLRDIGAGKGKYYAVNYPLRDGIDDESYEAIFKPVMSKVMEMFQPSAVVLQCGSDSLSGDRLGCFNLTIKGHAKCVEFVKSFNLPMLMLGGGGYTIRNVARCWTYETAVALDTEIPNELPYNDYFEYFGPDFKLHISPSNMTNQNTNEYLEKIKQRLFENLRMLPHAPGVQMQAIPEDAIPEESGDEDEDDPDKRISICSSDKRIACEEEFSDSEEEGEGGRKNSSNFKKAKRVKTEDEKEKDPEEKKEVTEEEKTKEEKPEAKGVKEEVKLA

[4] = tested on: HeLa; assay: Antiproliferative activity against human HeLa cells assessed as growth inhibition at 8 uM after 72 hrs by CCK-8 assay relative to control; assay type: functional; conditions: read-out: GI
[5] = tested on: HCT-116; assay: Antiproliferative activity against human HCT116 cells assessed as growth inhibition at 2 uM after 72 hrs by CCK-8 assay relative to control; assay type: functional; conditions: HCT-116, 72 h, read-out: GI
[6] = tested on: NIH3T3; assay: Cytotoxicity against mouse NIH/3T3 cells assessed as reduction in cell viability after 72 hrs by CCK-8 assay; assay type: cell-based; conditions: NIH3T3, 72 h
[7] = tested on: SMMC-7721; assay: Antiproliferative activity against human SMMC7721 cells assessed as growth inhibition at 8 uM after 72 hrs by CCK-8 assay relative to control; assay type: functional; conditions: SMMC-7721, 72 h, read-out: GI
[8] = tested on: HeLa; assay: Antiproliferative activity against human HeLa cells assessed as decrease in cell viability after 72 hrs by CCK-8 assay; assay type: functional, cell-based; summary of the method: as §1
[9] = tested on: A-375; assay: Antiproliferative activity against human A375 cells assessed as growth inhibition at 8 uM after 72 hrs by CCK-8 assay relative to control; assay type: functional; conditions: A-375, 72 h, read-out: GI
[10] = tested on: A-375; assay: Antiproliferative activity against human A375 cells assessed as decrease in cell viability after 72 hrs by CCK-8 assay; assay type: functional, cell-based; conditions: A-375, 72 h; summary of the method: as §1
[11] = tested on: SMMC-7721; assay: Antiproliferative activity against human SMMC7721 cells assessed as decrease in cell viability after 72 hrs by CCK-8 assay; assay type: functional, cell-based; conditions: SMMC-7721, 72 h; summary of the method: as §1
[12] = tested on: SMMC-7721; assay: Antiproliferative activity against human SMMC7721 cells assessed as growth inhibition at 2 uM after 72 hrs by CCK-8 assay relative to control; assay type: functional; conditions: SMMC-7721, 72 h, read-out: GI
[13] = tested on: HCT-116; assay: Antiproliferative activity against human HCT116 cells assessed as growth inhibition at 8 uM after 72 hrs by CCK-8 assay relative to control; assay type: functional; conditions: HCT-116, 72 h, read-out: GI
[14] = molecular target: Histone deacetylase 2 (Homo sapiens, UniProt Q92769); assay: Inhibition of recombinant human HDAC2 assessed as decrease in deacetylation of FLUOR DE LYS Green substrate preincubated for 10 mins followed by substrate addition and measured after 30 mins by fluorescence based assay
Chain of Histone deacetylase 2 (Q92769 whole entry): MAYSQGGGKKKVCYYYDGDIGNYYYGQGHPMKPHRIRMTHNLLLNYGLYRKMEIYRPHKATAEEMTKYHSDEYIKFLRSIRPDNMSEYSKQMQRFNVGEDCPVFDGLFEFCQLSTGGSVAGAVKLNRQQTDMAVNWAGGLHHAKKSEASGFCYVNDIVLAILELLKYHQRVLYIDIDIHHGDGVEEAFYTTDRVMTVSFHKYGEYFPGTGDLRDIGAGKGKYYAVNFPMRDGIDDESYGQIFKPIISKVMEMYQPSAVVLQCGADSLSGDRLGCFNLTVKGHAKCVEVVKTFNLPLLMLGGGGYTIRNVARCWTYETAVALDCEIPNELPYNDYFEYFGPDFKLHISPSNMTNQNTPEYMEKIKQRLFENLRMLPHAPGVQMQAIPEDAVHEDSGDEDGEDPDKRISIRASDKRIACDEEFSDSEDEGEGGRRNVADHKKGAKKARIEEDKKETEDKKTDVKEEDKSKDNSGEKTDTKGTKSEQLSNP

[15] = tested on: A549; assay: Antiproliferative activity against human A549 cells assessed as growth inhibition at 2 uM after 72 hrs by CCK-8 assay relative to control; assay type: functional; conditions: A549, 72 h, read-out: GI
[16] = molecular target: Histone deacetylase; assay: Inhibition of HDAC in human HeLa cell nuclear extract assessed as decrease in deacetylation of FLUOR DE LYS Green substrate preincubated for 10 mins followed by substrate addition and measured after 30 mins by fluorescence based assay; assay type: cell-free
[17] = molecular target: T1, Histone deacetylase 8 (Homo sapiens, UniProt Q9BY41); assay: Inhibition of recombinant human HDAC8 assessed as decrease in deacetylation of FLUOR DE LYS substrate preincubated for 10 mins followed by substrate addition and measured after 30 mins by fluorescence based assay
T1 sequence (Q9BY41 whole entry): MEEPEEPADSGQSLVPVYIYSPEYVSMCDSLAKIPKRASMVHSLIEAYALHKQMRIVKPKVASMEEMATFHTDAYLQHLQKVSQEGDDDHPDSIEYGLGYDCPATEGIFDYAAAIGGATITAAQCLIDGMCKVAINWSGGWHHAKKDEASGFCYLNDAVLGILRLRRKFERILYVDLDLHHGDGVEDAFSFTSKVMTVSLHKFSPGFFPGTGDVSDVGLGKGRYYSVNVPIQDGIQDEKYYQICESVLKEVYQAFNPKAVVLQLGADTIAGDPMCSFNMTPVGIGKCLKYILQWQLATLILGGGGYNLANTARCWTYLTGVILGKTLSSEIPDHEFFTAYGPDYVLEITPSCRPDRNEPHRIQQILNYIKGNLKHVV

[18] = tested on: A549; assay: Antiproliferative activity against human A549 cells assessed as decrease in cell viability after 72 hrs by CCK-8 assay; assay type: functional, cell-based; conditions: A549, 72 h; summary of the method: as §1
[19] = molecular target: T2, Protein deacetylase HDAC6 (Homo sapiens, UniProt Q9UBN7); assay: Inhibition of recombinant human His tagged HDAC6 expressed in baculovirus infected insect cells assessed as decrease in deacetylation of FLUOR DE LYS SIRT1 substrate by measuring decrease in fluorescence preincubated for 10 mins followed by substrate addition and measured after 30 mins by fluorescence based assay
T2 sequence (Q9UBN7 whole entry): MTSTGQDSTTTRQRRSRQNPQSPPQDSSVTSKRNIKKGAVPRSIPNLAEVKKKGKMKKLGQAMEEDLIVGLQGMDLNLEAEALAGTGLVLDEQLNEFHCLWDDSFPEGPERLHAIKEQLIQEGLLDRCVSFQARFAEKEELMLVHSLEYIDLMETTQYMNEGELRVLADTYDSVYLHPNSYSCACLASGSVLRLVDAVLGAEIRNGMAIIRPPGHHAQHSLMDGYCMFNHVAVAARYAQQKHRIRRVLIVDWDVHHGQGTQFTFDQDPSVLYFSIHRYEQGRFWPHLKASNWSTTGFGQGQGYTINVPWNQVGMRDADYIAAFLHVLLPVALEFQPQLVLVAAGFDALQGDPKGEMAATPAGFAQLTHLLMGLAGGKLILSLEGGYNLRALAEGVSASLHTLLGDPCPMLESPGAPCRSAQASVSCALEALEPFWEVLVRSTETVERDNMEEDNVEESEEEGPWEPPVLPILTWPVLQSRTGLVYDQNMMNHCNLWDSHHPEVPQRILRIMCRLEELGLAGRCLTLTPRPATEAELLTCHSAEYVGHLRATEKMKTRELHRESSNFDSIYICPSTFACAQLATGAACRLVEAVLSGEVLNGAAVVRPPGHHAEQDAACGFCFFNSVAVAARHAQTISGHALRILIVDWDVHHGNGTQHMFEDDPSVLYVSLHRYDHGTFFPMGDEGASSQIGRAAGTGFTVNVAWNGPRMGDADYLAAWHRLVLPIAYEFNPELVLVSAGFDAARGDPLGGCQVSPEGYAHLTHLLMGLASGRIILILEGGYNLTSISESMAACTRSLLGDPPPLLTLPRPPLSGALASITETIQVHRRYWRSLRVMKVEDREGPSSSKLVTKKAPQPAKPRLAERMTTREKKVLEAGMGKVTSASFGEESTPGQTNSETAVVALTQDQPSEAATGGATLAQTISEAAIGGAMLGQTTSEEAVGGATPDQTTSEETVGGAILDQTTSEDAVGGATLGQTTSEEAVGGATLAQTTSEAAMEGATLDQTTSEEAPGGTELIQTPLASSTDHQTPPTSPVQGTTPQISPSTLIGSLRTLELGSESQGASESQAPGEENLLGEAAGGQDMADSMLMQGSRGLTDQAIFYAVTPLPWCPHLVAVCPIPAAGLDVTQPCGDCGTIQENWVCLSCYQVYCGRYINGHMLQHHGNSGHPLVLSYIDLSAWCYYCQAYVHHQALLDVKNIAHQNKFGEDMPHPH

[20] = tested on: A-375; assay: Antiproliferative activity against human A375 cells assessed as growth inhibition at 2 uM after 72 hrs by CCK-8 assay relative to control; assay type: functional; conditions: A-375, 72 h, read-out: GI
[21] = tested on: A549; assay: Antiproliferative activity against human A549 cells assessed as growth inhibition at 8 uM after 72 hrs by CCK-8 assay relative to control; assay type: functional; conditions: A549, 72 h, read-out: GI
[22] = tested on: HeLa; assay: Antiproliferative activity against human HeLa cells assessed as growth inhibition at 2 uM after 72 hrs by CCK-8 assay relative to control; assay type: functional; conditions: read-out: GI

| IC50 [1] [nM] | IC50 [2] [nM] | IC50 [3] [nM] | IC50 [8] [nM] | IC50 [10] [nM] | IC50 [11] [nM] | IC50 [14] [nM] | IC50 [16] [nM] | IC50 [18] [nM] | SMILES | inhibition of growth at 8 µM [4] [%] | inhibition of growth at 2 µM [5] [%] | IC50 [6] [nM] | inhibition of growth at 8 µM [7] [%] | inhibition of growth at 8 µM [9] [%] | inhibition of growth at 2 µM [12] [%] | inhibition of growth at 8 µM [13] [%] | inhibition of growth at 2 µM [15] [%] | inhibition of growth at 2 µM [20] [%] | inhibition of growth at 8 µM [21] [%] | inhibition of growth at 2 µM [22] [%] | also measured |
| --- | --- | --- | --- | --- | --- | --- | --- | --- | --- | --- | --- | --- | --- | --- | --- | --- | --- | --- | --- | --- | --- |
| 1140 | 274 | 11 | 1140 | 1550 | 1890 | 441 | 1995 | 970 | Nc1ccccc1NC(=O)c1ccc(CSc2nccc(C(F)(F)F)n2)cc1 | 83.4 | 82.7 | 1850 | 80.6 | 80.1 | 66.1 | 93.1 | 75.4 | 54.4 | 95.1 | 68.3 | IC50 [17]: > 32000 nM; IC50 [19]: > 32000 nM |
| 2490 | 381 | 20 | 2090 | 3670 | 2760 | 139 | 10720 | 2890 | Cc1cc(C)cc(SCc2ccc(C(=O)Nc3ccccc3N)cc2)c1 | 78.8 | 3.22 | 3340 | 85.1 | 74.7 | 29.1 | 72.9 | 33.3 | 48.5 | 78.5 | 40.1 | IC50 [17]: > 32000 nM; IC50 [19]: > 32000 nM |
| 2630 |  |  | 4250 | 3700 | 3740 |  |  | 3270 | Cc1ccc(SCc2ccc(C(=O)Nc3ccccc3N)cc2)cc1 | 79.2 | 74.8 |  | 82.7 | 67 | 25.1 | 84 | 40.5 | 17.5 | 78.3 | 33.8 |  |
| 2000 |  |  | 3070 | 4420 | 3400 |  |  | 5680 | COc1ccc(SCc2ccc(C(=O)Nc3ccccc3N)cc2)cc1OC | 79.9 | 33.6 |  | 78.9 | 84.6 | 20.2 | 91.5 | 19.9 | 18.1 | 80.1 | 15.2 |  |
